From ChEMBL document CHEMBL3352291, “Synthesis and structure-activity relationship of thiobarbituric acid derivatives as potent inhibitors of urease” (Bioorg Med Chem, 2014) come the findings set out here.

The assay can be described thus: Inhibition of Bacillus pasteurii urease using urea substrate assessed as reduction in ammonia production after 15 mins by indophenol's method. Also on record: species or system Sporosarcina pasteurii. A digest of the protocol:
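One unit of B. pasteurii urease in buffer containing 100 mM urea, incubated with test compound (added as 1 mM solution) at 30 °C for 15 min. Ammonia was measured by the indophenol method: phenol reagent and alkali reagent were added, and the increase in absorbance at 630 nm was read after 50 min on a plate reader.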

In the case of `O=C1NC(=S)NC(=O)C1C=C1c2ccccc2Cc2ccccc21`, the IC50 turned out to be 137 µM. Take `O=C1NC(=S)NC(=O)C1=Cc1c[nH]c2ccccc12`: the IC50 was 171 µM. The result for `COc1cccc(C=C2C(=O)NC(=S)NC2=O)c1O` reads 19.2 µM; that for `COc1cc(C=C2C(=O)NC(=S)NC2=O)cc(OC)c1O`, 46.5 µM; that for `Cc1ccccc1C=C1C(=O)NC(=S)NC1=O`, 42.1 µM.

Turning to `Cc1ccc(C=C2C(=O)NC(=S)NC2=O)o1`, the 50% inhibitory concentration (IC50) came to 18.2 µM.

Consider `CN(C)c1ccc(C=C2C(=O)NC(=S)NC2=O)cc1`, for which the IC50 amounted to 58.5 µM.

As to `CSc1ccc(C=C2C(=O)NC(=S)NC2=O)cc1`, the IC50 was determined as 18.1 µM. The result for `CCOc1ccc(C=C2C(=O)NC(=S)NC2=O)cc1` reads 29.4 µM. With `O=C1NC(=S)NC(=O)C1=Cc1ccc(O)c(O)c1`, the IC50 is 1.61 µM. As to `O=C1NC(=S)NC(=O)C1=Cc1cccs1`, the IC50 worked out at 21.5 µM. The result for `O=C1NC(=S)NC(=O)C1=Cc1ccc(O)c(O)c1O` reads 25.2 µM; that for `COc1cc(C=C2C(=O)NC(=S)NC2=O)c(OC)cc1Br`, 43.3 µM; that for `Nc1ccccc1C=C1C(=O)NC(=S)NC1=O`, 32.3 µM. The result for `COc1cc(Br)c(C=C2C(=O)NC(=S)NC2=O)cc1OC` reads 47.3 µM; that for `COc1ccc(C=C2C(=O)NC(=S)NC2=O)cc1OC`, 14.3 µM; that for `COc1ccc(O)c(C=C2C(=O)NC(=S)NC2=O)c1`, 32.7 µM. Consider `O=C1NC(=S)NC(=O)C1=Cc1cc(Br)c(O)c(Br)c1`, for which the half-inhibitory concentration (IC50) turned out to be 10.6 µM. As to `COc1cc(C=C2C(=O)NC(=S)NC2=O)cc(I)c1O`, the IC50 amounted to 42.5 µM. In the case of `O=C1NC(=S)NC(=O)C1=Cc1ccc(O)cc1O`, the IC50 amounted to 32.1 µM. As to `O=C1NC(=S)NC(=O)C1=Cc1ccc(C=C2C(=O)NC(=S)NC2=O)cc1`, the concentration for half-maximal inhibition (IC50) was 6.7 µM. In the case of `Cc1cccc(C=C2C(=O)NC(=S)NC2=O)n1`, the IC50 was 16 µM.

On to `NC(N)=S` [THIOUREA], for which the IC50 came to 21 µM.

Regarding `O=C1NC(=S)NC(=O)C1=Cc1cc(Cl)cc(Cl)c1O`, the IC50 is 50.3 µM.

As to `O=C1NC(=S)NC(=O)C1=Cc1ccncc1`, the IC50 is 16 µM.

For `O=C1NC(=S)NC(=O)C1=Cc1c(Cl)c2cc(Br)ccc2oc1=O`, the IC50 was 62.8 µM. The result for `O=C1NC(=S)NC(=O)C1=Cc1c(O)ccc2ccccc12` reads 21.4 µM; that for `COc1ccc(C=C2C(=O)NC(=S)NC2=O)cc1O`, 22.8 µM.
